Compound activity (PubChem BioAssay)
Compounds with a hit are over-represented: about 2.9% of the library has one in this group of screens.
Calb FLC: C. albicans growth modulation with fluconazole; C. albicans CaCi-2 (fluconazole-resistant clinical isolate) + fluconazole, Alamar Blue growth, 48 h; growth inhibition, % (concentration not given with the values); hit rate 0.57% among 300,000;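 active means growth inhibition above about 58% in most replicates, limit read from the data, passing the limit was not always enough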;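 further: all wells also contain fluconazole at 8 µg/ml as a sub-toxic cotreatment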
Efflux pump mplx: antifungal efflux pump inhibition, Nile Red retention; S. cerevisiae Candida pump triplex; inhibition, % at 10 µM; hit rate 0.44% among 330,000; AID 485275;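 active means plate passing quality check with inhibition over a set limit, or well fluorescence over plate mean plus 4 SD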;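 further: Nile Red retained in pooled yeast measured as flow cytometry median fluorescence; higher means more Nile Red kept so more efflux inhibition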
MC4R antag cAMP: blocks human MC4R cAMP signaling. AID 540295. inhibition, % at 6.5 µM. MC4R-expressing cells, MTII-stimulated cAMP, LANCE TR-FRET. hit rate 0.48% among 360,000. P32245;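 active means inhibition above its plate's cutoff, the mean of tested wells on that plate plus 3 SD, cut at about 29% in these data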
Target sequence (P32245 whole entry, looked up): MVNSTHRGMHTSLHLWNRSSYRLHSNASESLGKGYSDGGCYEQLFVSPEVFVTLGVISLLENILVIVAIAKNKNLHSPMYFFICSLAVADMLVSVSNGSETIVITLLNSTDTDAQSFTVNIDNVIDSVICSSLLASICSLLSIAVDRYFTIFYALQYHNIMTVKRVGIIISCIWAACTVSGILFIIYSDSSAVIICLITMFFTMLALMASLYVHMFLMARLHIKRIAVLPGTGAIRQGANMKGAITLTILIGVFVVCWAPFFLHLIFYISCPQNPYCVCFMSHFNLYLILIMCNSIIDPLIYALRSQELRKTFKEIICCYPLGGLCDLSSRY
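System: U2OS-MC4R stable cell line; Technique: Eu-cAMP/anti-cAMP TR-FRET, emission 671 nm; Repeats: single well per compound; Also added: Melanotan II; Dosing: one concentration, 6.5 µM nominal; Schedule: 30-min compound, 1-h challenge, 1-h detection, room temperature.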
H9c2 TAG inh: reduces triacylglycerol accumulation in H9c2 cells | Nile Red lipid (TAG) fluorescence; cells loaded with 200 µM oleic acid | inhibition, % at 12.5 µM | hit rate 0.66% among 230,000 | AID 651582;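 active means pattern-corrected inhibition of lipid staining of at least 50% with the nuclear-stain viability signal not falling by more than 50%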
GalR3 antagonist: human GalR3 antagonism; O60755; HEK293 GalR3-CNG cAMP membrane potential fluorescence; galR3 body fused to GalR1 C-terminus; inhibition, % at 3 µM; hit rate 0.44% among 360,000; AID 651719;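 active means inhibition above the screen-wide average plus 3 SD, cut at about 13% in these data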;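 further: forskolin and galanin both at EC90 stimulate the cells; cAMP rise reported by CNG channel membrane potential dye signal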
MC4R barr agon: activates human MC4R beta-arrestin recruitment | U2OS MC4R beta-arrestin complementation, luminescence; percent of melanotan II response, DMSO zero | activation, % at 8.9 µM | hit rate 0.98% among 360,000 | AID 540308;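 active means activation above a per-plate cutoff, the mean activation of sample wells on that plate plus 3 SD, cut at about 8% in these data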
Cmpd fluor yeast: counter-screen for efflux pump inhibitors: compound fluorescence; shares compounds with Efflux pump mplx; S. cerevisiae AD/pABC3, flow cytometry; fluorescence ratio to DMSO, % at 10 µM; hit rate 4% among 1,700; AID 588517;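 active means fluorescence ratio to DMSO above its plate's cutoff, the plate mean ratio plus 5 SD, cut at about 210% in these data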;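 further: unstained yeast with no Nile Red so the signal is compound autofluorescence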
Mdr1 pump inh: blocks the Candida albicans Mdr1 efflux pump in yeast | shares compounds with Efflux pump mplx | S. cerevisiae AD/CaMDR1, Nile Red efflux, flow cytometry | inhibition, % at 10 µM | hit rate 1% among 1,700; in the data active means inhibition above about 26%;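 further: higher means more Nile Red retained so more efflux inhibition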
Cdr2 pump inh: blocks the Candida albicans Cdr2 efflux pump in yeast | shares compounds with Efflux pump mplx | AID 588520 | S. cerevisiae AD/CaCDR2, Nile Red retention, flow cytometry | Nile Red retention ratio vs DMSO, % at 10 µM | hit rate 4% among 1,700; in the data active means Nile Red retention ratio vs DMSO above about 190%;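 further: higher ratio means more blocking of Cdr2 efflux of the dye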
Cdr1 pump inh: Candida Cdr1 efflux pump inhibition; shares compounds with Efflux pump mplx; S. cerevisiae AD/CaCDR1, Nile Red efflux, flow cytometry; inhibition, % at 10 µM; hit rate 1% among 1,700; AID 588522;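 active means inhibition above the screen-wide mean plus twice its standard deviation, cut at about 32% in these data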
Large screens that a line does not name were inactive (follow-up assays come after a bar, where shown).

COc1cc2c(cc1OC)C(C)N(C(=O)c1cc3ccccc3o1)CC2 (configuration not stated)	none (no result: H9c2 TAG inh)
COc1ccc(/C=N\NC(=O)c2ccccc2OC)cc1COc1c(F)c(F)c(F)c(F)c1F	Efflux pump mplx 9.2 | Cmpd fluor yeast inactive | Mdr1 pump inh inactive | Cdr2 pump inh inactive | Cdr1 pump inh inactive
COc1cc2c(cc1O)CCN(C(=O)c1ccco1)C2C (configuration not stated)	Efflux pump mplx 1.2 | Cmpd fluor yeast inactive | Mdr1 pump inh inactive | Cdr2 pump inh inactive | Cdr1 pump inh inactive
CC(=O)N(C)c1ccc(NC(=S)NC(=O)/C=C/c2ccco2)cc1	Efflux pump mplx 0.6 (no result: H9c2 TAG inh) | Cmpd fluor yeast inactive | Mdr1 pump inh inactive | Cdr2 pump inh inactive | Cdr1 pump inh inactive
CCCCCCCCN1C(=O)[C@@H](CC(=O)NCC2CCCCC2)C[C@@]2(C(=O)OC)C1=C[C@H](C1CCCC1)O[C@@H]2C	none (no result: Calb FLC, Efflux pump mplx, MC4R antag cAMP, H9c2 TAG inh, MC4R barr agon)
CN(C)CCNS(=O)(=O)c1ccc(N2CCN(c3ccc(F)cc3)CC2)c([N+](=O)[O-])c1	Efflux pump mplx 11 (no result: H9c2 TAG inh) | Cmpd fluor yeast inactive | Mdr1 pump inh inactive | Cdr2 pump inh inactive | Cdr1 pump inh inactive
O=C(Cc1ccc(F)cc1)Nc1cccc(-c2cn3c(n2)SCC3)c1	none
CC(NC(=O)C1CCN(CCOc2ccc(Cl)cc2)CC1)c1cccc2ccccc12 (configuration not stated)	none (no result: Calb FLC, Efflux pump mplx)
OCCN1CCN(CC/C=C2/c3ccccc3Sc3ccc(C(F)(F)F)cc32)CC1	none (no result: GalR3 antagonist) | Cmpd fluor yeast inactive | Mdr1 pump inh inactive | Cdr2 pump inh inactive | Cdr1 pump inh inactive
Cc1ccccc1OCC(=O)Nc1nnc(-c2ccncc2)s1	none | Cmpd fluor yeast inactive | Mdr1 pump inh inactive | Cdr2 pump inh inactive | Cdr1 pump inh inactive
CCc1nc2c(OCC(=O)C(C)(C)C)cccn2c1N(C)C(=O)c1ccco1	none (no result: Calb FLC, Efflux pump mplx)
CN(C)CC/C=C1/c2ccccc2Sc2ccc(Cl)cc21	none | Cmpd fluor yeast inactive | Mdr1 pump inh inactive | Cdr2 pump inh inactive | Cdr1 pump inh inactive
COc1cc(OC)cc(C(=O)NCC(=O)OCC(=O)NCc2ccco2)c1	none (no result: Calb FLC)
COc1ccccc1CC(=O)Nc1cccc(S(=O)(=O)N2CCOCC2)c1	none
O=C(O)CCN1C(=O)/C(=C\c2ccc(-c3nc4ccccc4s3)o2)SC1=S	Efflux pump mplx 0.9 (no result: GalR3 antagonist) | Cmpd fluor yeast inactive | Mdr1 pump inh inactive | Cdr2 pump inh active | Cdr1 pump inh 56
c1ccc2c(c1)ccn2CCCN1CCCCC1	none (no result: Calb FLC, Efflux pump mplx)
Cc1cccc(N=C2NC(=O)/C(=C/c3cccs3)S2)c1	none (no result: H9c2 TAG inh)
CN1/C(=C\C=C2/SC(=S)NC2=O)C(C)(C)c2ccccc21	Efflux pump mplx 0.8 | Cmpd fluor yeast inactive | Mdr1 pump inh inactive | Cdr2 pump inh inactive | Cdr1 pump inh inactive
Cc1nn(CC(=O)NCc2cccs2)c(=O)c2nn(-c3ccccc3)c(C)c12	Efflux pump mplx 6.2 (no result: H9c2 TAG inh) | Cmpd fluor yeast inactive | Mdr1 pump inh inactive | Cdr2 pump inh inactive | Cdr1 pump inh inactive
Cc1ccccc1OCC(=O)Nc1nnc(C2CCCCC2)s1	none | Cmpd fluor yeast inactive | Mdr1 pump inh inactive | Cdr2 pump inh inactive | Cdr1 pump inh inactive
COC(=O)[C@]12C[C@H](CC(=O)NCCCCc3ccccc3)C(=O)N(Cc3ccc4c(c3)OCO4)C1=C[C@H](COCc1ccccc1)O[C@@H]2C	none (no result: Calb FLC, Efflux pump mplx, MC4R antag cAMP, H9c2 TAG inh, MC4R barr agon)
Cc1cc(C)cc(-n2ncc3c2CCCC3NC(=O)c2cc(C)[nH]n2)c1 (configuration not stated)	none | Cmpd fluor yeast inactive | Mdr1 pump inh inactive | Cdr2 pump inh inactive | Cdr1 pump inh inactive
O=C(COc1ccc(Br)cc1F)Nc1nnc(C2CC2)s1	none (no result: Calb FLC) | Cmpd fluor yeast inactive | Mdr1 pump inh inactive | Cdr2 pump inh inactive | Cdr1 pump inh inactive
